# Data from ChEMBL document CHEMBL1955778, “Design and synthesis of novel 7-aminoquinazoline derivatives: antitumor and anticonvulsant activities” (Bioorg Med Chem Lett, 2012).
# What was measured:
# Type in all cases: functional
# OVCAR-8 = experiment: Growth inhibition of human OVCAR8 cells at 10 uM relative to control; settings: read-out: GI
# In short: (§1)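 Each cell line in a 60-line human tumour panel exposed to one 10 μM concentration. Growth inhibition percentage computed as 100 minus the percentage activity relative to control.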
# OVCAR-5 = experiment: Growth inhibition of human OVCAR5 cells at 10 uM relative to control; settings: read-out: GI; in short: as §1
# OVCAR-4 = experiment: Growth inhibition of human OVCAR4 cells at 10 uM relative to control; settings: read-out: GI; in short: as §1
# UACC-62 = experiment: Growth inhibition of human UACC62 cells at 10 uM relative to control; settings: read-out: GI
# In short: (§2)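 Single-dose screen across the 60-cell-line human tumor panel at 10 μM. Growth inhibition is reported as a percentage, taken as 100 minus the % growth relative to untreated control.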
# SK-MEL-5 = experiment: Growth inhibition of human SK-MEL-5 cells at 10 uM relative to control; settings: read-out: GI; in short: as §1
# MDA-MB-435 = experiment: Growth inhibition of human MDA-MB-435 cells at 10 uM relative to control; settings: read-out: GI; in short: as §1
# Malme-3M = experiment: Growth inhibition of human MALME-3M cells at 10 uM relative to control; settings: read-out: GI; in short: as §1
# M14 = experiment: Growth inhibition of human M14 cells at 10 uM relative to control; settings: read-out: GI; in short: as §1
# U-251 = experiment: Growth inhibition of human U251 cells at 10 uM relative to control; settings: read-out: GI; in short: as §2
# SNB-19 = experiment: Growth inhibition of human SNB19 cells at 10 uM relative to control; settings: read-out: GI; in short: as §2
# SNB-75 = experiment: Growth inhibition of human SNB75 cells at 10 uM relative to control; settings: read-out: GI; in short: as §2
# SF-295 = experiment: Growth inhibition of human SF295 cells at 10 uM relative to control; settings: read-out: GI; in short: as §1
# SF-539 = experiment: Growth inhibition of human SF539 cells at 10 uM relative to control; settings: read-out: GI; in short: as §1
# KM12 = experiment: Growth inhibition of human KM12 cells at 10 uM relative to control; settings: read-out: GI; in short: as §1
# HCT-116 = experiment: Growth inhibition of human HCT116 cells at 10 uM relative to control; settings: read-out: GI; in short: as §1
# HCT-15 = experiment: Growth inhibition of human HCT15 cells at 10 uM relative to control; settings: read-out: GI; in short: as §1
# HOP-62 = experiment: Growth inhibition of human HOP62 cells at 10 uM relative to control; settings: read-out: GI; in short: as §1
# A549 = experiment: Growth inhibition of human A549 cells at 10 uM relative to control; settings: read-out: GI; in short: as §1
# EKVX = experiment: Growth inhibition of human EKVX cells at 10 uM relative to control; settings: read-out: GI; in short: as §1
# RPMI-8226 = experiment: Growth inhibition of human RPMI8226 cells at 10 uM relative to control; settings: read-out: GI; in short: as §1
# SR = experiment: Growth inhibition of human SR cells at 10 uM relative to control; settings: read-out: GI; in short: as §2
# MOLT-4 = experiment: Growth inhibition of human MOLT4 cells at 10 uM relative to control; settings: read-out: GI; in short: as §1
# K562 = experiment: Growth inhibition of human K562 cells at 10 uM relative to control; settings: read-out: GI; in short: as §1
# HL-60(TB) = experiment: Growth inhibition of human HL-60(TB) cells at 10 uM relative to control; settings: read-out: GI
# In short: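 Single-dose screen at 10 μM across the 60-cell-line tumour panel. Percent growth inhibition = 100 minus percent growth activity relative to untreated control.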
# Mus musculus [1] = experiment: Anticonvulsant activity in mouse assessed as protection against maximal electroshock-induced seizure at 1 mmol/kg, ip administered 30 min prior to maximal electroshock-challenge measured after 60 mins relative to control
# Mus musculus [2] = experiment: Anticonvulsant activity in mouse assessed as protection against strychnine-induced seizure at 1 mmol/kg, ip administered 30 min prior to strychnine-challenge measured after 60 mins relative to control
# Mus musculus [3] = experiment: Anticonvulsant activity in mouse assessed as protection against pentylenetetrazol-induced seizure at 1 mmol/kg, ip administered 30 min prior to pentylenetetrazol-challenge measured after 60 mins relative to control
# MDA-MB-468 = experiment: Growth inhibition of human MDA-MB-468 cells at 10 uM relative to control; settings: read-out: GI; in short: as §1
# T47D = experiment: Growth inhibition of human T47D cells at 10 uM relative to control; settings: read-out: GI; in short: as §2
# BT-549 = experiment: Growth inhibition of human BT549 cells at 10 uM relative to control; settings: read-out: GI; in short: as §1
# MCF7 = experiment: Growth inhibition of human MCF7 cells at 10 uM relative to control; settings: read-out: GI; in short: as §1
# PC-3 = experiment: Growth inhibition of human PC3 cells at 10 uM relative to control; settings: read-out: GI; in short: as §1
# UO-31 = experiment: Growth inhibition of human UO31 cells at 10 uM relative to control; settings: read-out: GI; in short: as §2
# TK-10 = experiment: Growth inhibition of human TK10 cells at 10 uM relative to control; settings: read-out: GI; in short: as §2
# SN12C = experiment: Growth inhibition of human SN12C cells at 10 uM relative to control; settings: read-out: GI; in short: as §2
# CAKI-1 = experiment: Growth inhibition of human CAKI-1 cells at 10 uM relative to control; settings: read-out: GI; in short: as §1
# ACHN = experiment: Growth inhibition of human ACHN cells at 10 uM relative to control; settings: read-out: GI; in short: as §1
# A498 = experiment: Growth inhibition of human A498 cells at 10 uM relative to control; settings: read-out: GI; in short: as §1
smiles,measurement,setting,value
Cc1ccccc1-n1c(C)nc2cc(NC(=O)c3ccccc3)ccc2c1=O,inhibition of growth at 10 µM,OVCAR-8,5%
same,inhibition of growth at 10 µM,OVCAR-5,12%
same,inhibition of growth at 10 µM,OVCAR-4,17.3%
same,inhibition of growth at 10 µM,UACC-62,23%
same,inhibition of growth at 10 µM,SK-MEL-5,17%
same,inhibition of growth at 10 µM,MDA-MB-435,16.3%
same,inhibition of growth at 10 µM,Malme-3M,6%
same,inhibition of growth at 10 µM,M14,12%
same,inhibition of growth at 10 µM,U-251,9%
same,inhibition of growth at 10 µM,SNB-19,14%
same,inhibition of growth at 10 µM,SNB-75,21.2%
same,inhibition of growth at 10 µM,SF-295,29%
same,inhibition of growth at 10 µM,SF-539,10%
same,inhibition of growth at 10 µM,KM12,26.6%
same,inhibition of growth at 10 µM,HCT-116,3.2%
same,inhibition of growth at 10 µM,HCT-15,3.7%
same,inhibition of growth at 10 µM,HOP-62,5%
same,inhibition of growth at 10 µM,A549,11%
same,inhibition of growth at 10 µM,EKVX,11.1%
same,inhibition of growth at 10 µM,RPMI-8226,2%
same,inhibition of growth at 10 µM,SR,3.5%
same,inhibition of growth at 10 µM,MOLT-4,8.2%
same,inhibition of growth at 10 µM,K562,9%
same,inhibition of growth at 10 µM,HL-60(TB),6%
same,Activity,Mus musculus [1],33%
same,Activity,Mus musculus [2],0%
same,Activity,Mus musculus [3],33%
same,inhibition of growth at 10 µM,MDA-MB-468,2%
same,inhibition of growth at 10 µM,T47D,28%
same,inhibition of growth at 10 µM,BT-549,18%
same,inhibition of growth at 10 µM,MCF7,7%
same,inhibition of growth at 10 µM,PC-3,8%
same,inhibition of growth at 10 µM,UO-31,2.5%
same,inhibition of growth at 10 µM,TK-10,24%
same,inhibition of growth at 10 µM,SN12C,15%
same,inhibition of growth at 10 µM,CAKI-1,4%
same,inhibition of growth at 10 µM,ACHN,24%
same,inhibition of growth at 10 µM,A498,23%
